Source: ChEMBL document CHEMBL1144952 (J Med Chem, 2003)
pIC50, pKi: −log10 of the molar value.

Key:
Cannabinoid receptor 1 = Cannabinoid receptor 1 (Homo sapiens, UniProt P21554); assay: Binding affinity of compound against human cannabinoid receptor 1 in chinese hamster ovary cells by using radioligand CP-55940; format: cell-based, CHO
Method in brief: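 CHO-K1 membranes expressing human CB1; CP55,940 used as radiolabelled tracer (routinely 10 nM). Bound label collected by filtration and measured by scintillation counting.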

[1] = In vitro inhibitory concentration of compound against TNF-alpha release in human peripheral blood mononuclear cells was determined; format: functional
Method in brief: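 PBMCs isolated by ficoll from healthy donor blood and plated at 1 × 10^6 cells/mL in RPMI with 10% FBS. Compounds were added for 30 min before stimulation with LPS (25 ng/mL final). After 6 h at 37 °C, supernatant TNF-α was measured by ELISA.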

Cannabinoid receptor 2 [2] = target: T1, Cannabinoid receptor 2 (Homo sapiens, UniProt P34972); assay: Binding affinity against human cannabinoid receptor 2 in chinese hamster ovary cells using WIN-55212-2 mesylate[57-3H]; format: cell-based, CHO
Mus musculus [3] = assay: Percentage reduction of serum TNF-alpha when dose of 50 mg/kg was administered orally in mice; format: functional; details: route oral
Method in brief: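 Female BALB/c mice, 6–8 weeks old, given compound by gavage in 50% propylene glycol/water 10 min before iv LPS (0.1 mL of 10 μg/mL in PBS). Serum TNF-α was measured by ELISA 60 min after LPS; 8 mice per group, mean ± SD.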

Mus musculus [4] = assay: Effective dose of compound against inhibition of LPS stimulated TNF-alpha release when administered intravenously in mice; format: functional; details: iv
Method in brief: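 Female BALB/c mice, 6–8 weeks old. Compound in 10% propylene glycol/PBS was co-injected iv with LPS (E. coli O111:B4, 10 μg/mL in the dosing solution, 0.1 mL per mouse). Serum was taken 60 min later and TNF-α measured by ELISA; 8 mice per group, mean ± SD.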

Cannabinoid receptor 2 [5] = target: T1, Cannabinoid receptor 2; assay: Percent Inhibition of binding at 100 nM against human cannabinoid receptor 2 in chinese hamster ovary cells by using a radioligand WIN-55212-2 mesylate[57-3H]; format: cell-based; details: CHO
Cannabinoid receptor 2 [6] = target: T1, Cannabinoid receptor 2; assay: Percent Inhibition of binding at […] against human cannabinoid receptor 2 in chinese hamster ovary cells by using a radioligand WIN-55212-2 mesylate[57-3H]; format: cell-based; details: CHO

Sequence of Cannabinoid receptor 1 (P21554 whole entry): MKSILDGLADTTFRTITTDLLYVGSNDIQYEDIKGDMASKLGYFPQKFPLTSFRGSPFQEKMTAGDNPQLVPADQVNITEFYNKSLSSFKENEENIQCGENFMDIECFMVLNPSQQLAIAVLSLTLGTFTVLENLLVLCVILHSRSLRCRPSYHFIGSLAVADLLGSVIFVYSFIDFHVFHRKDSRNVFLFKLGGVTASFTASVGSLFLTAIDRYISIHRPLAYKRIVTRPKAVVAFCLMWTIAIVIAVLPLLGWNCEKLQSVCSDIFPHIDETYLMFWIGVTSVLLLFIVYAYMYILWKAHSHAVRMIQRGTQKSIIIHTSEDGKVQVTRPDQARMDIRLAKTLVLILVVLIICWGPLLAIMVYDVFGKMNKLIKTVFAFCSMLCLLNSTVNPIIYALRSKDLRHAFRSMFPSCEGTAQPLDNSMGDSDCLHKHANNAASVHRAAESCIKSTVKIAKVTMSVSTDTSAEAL
T1 sequence (P34972 whole entry): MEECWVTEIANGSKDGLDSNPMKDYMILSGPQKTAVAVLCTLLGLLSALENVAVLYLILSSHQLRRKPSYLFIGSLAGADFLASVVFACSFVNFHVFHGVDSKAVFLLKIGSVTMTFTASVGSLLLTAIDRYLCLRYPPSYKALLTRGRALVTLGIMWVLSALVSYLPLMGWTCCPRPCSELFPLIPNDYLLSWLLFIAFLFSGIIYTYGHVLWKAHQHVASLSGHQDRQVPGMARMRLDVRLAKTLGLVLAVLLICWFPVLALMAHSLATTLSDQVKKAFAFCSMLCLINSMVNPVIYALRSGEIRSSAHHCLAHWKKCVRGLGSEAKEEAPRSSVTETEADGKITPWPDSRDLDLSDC

Compound	pKi (Cannabinoid receptor 1)	pIC50 [1]	pKi (Cannabinoid receptor 2 [2])	Reduction (Mus musculus [3])	ED50 (Mus musculus [4])	inhibition (Cannabinoid receptor 2 [5])	inhibition (Cannabinoid receptor 2 [6])
COc1cccc2c(C(=O)NC3C(C)(C)[C@@H]4CC[C@@]3(C)C4)nn(CCN3CCOCC3)c12 (some centres not stated)	7.62	4.52	8.70	–	–	–	–
COc1cccc2c(C(=O)NC3C(C)(C)[C@@H]4CC[C@@]3(C)C4)c(C)n(CCN3CCOCC3)c12 (some centres not stated)	8.10	4.48	7.54	–	–	–	–
COc1cccc2c(C(=O)NC3C(C)(C)[C@@H]4CC[C@@]3(C)C4)cn(CCN3CCOCC3)c12 (some centres not stated)	6.61	4.89	7.96	–	–	–	–
COc1cccc2c3c(=O)n([C@@H]4C(C)(C)[C@@H]5CC[C@@]4(C)C5)ccc3n(CCN3CCOCC3)c12	7.80	5.10	9.00	61%	2 mg/kg	–	–
CCCc1c(C(=O)NC2C(C)(C)[C@@H]3CC[C@@]2(C)C3)c2cccc(OC)c2n1CCN1CCOCC1 (some centres not stated)	–	–	–	–	–	6%	–
COc1ccccc1CNC(=O)c1nn(CCN2CCOCC2)c2c(OC)cccc12	–	4.37	7.11	–	–	–	–
COc1ccccc1Cn1ccc2c(c1=O)c1cccc(OC)c1n2CCN1CCOCC1	5.43	5.15	7.17	–	–	–	–
COc1cccc2c(C(=O)N(Cc3c(F)cccc3Cl)C(C)C)nn(CCN3CCOCC3)c12	–	4.44	7.16	–	–	–	–
COc1cccc2c(C(=O)NC(c3ccccc3)c3ccccn3)nn(CCN3CCOCC3)c12 (configuration not stated)	6.79	4.70	6.84	–	–	–	–
COc1cccc2c3c(=O)n(C(c4ccccc4)c4ccccn4)ccc3n(CCN3CCOCC3)c12 (configuration not stated)	–	–	–	–	–	–	13%
CCc1c(C(=O)NC2C(C)(C)[C@@H]3CC[C@@]2(C)C3)c2cccc(OC)c2n1CCN1CCOCC1 (some centres not stated)	–	–	6.96	–	–	–	–
